Experimental data taken from ChEMBL document CHEMBL1139824, “Optimization of a pyrazoloquinolinone class of Chk1 kinase inhibitors” (Bioorg Med Chem Lett, 2007).

Columns and labels:
NCI-H1299 = assay: Inhibition of camptothecin-induced cell cycle arrest in NCI-H1299 cells after 8 hrs; assay type: functional, cell-based; conditions: Homo sapiens, NCI-H1299, 8 h
In short: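 NCI-H1299 lung carcinoma cells held 16 h in camptothecin to arrest, then exposed to inhibitor a further 8 h. Escape into mitosis scored by mitosis-specific nucleolin phosphorylation, quantified with an antibody-coated bead-based assay.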

[1] = target: T1, Serine/threonine-protein kinase Chk1 (Homo sapiens, UniProt O14757); assay: Inhibition of Chk1 by fluorescence assay
T1 sequence (O14757 whole entry): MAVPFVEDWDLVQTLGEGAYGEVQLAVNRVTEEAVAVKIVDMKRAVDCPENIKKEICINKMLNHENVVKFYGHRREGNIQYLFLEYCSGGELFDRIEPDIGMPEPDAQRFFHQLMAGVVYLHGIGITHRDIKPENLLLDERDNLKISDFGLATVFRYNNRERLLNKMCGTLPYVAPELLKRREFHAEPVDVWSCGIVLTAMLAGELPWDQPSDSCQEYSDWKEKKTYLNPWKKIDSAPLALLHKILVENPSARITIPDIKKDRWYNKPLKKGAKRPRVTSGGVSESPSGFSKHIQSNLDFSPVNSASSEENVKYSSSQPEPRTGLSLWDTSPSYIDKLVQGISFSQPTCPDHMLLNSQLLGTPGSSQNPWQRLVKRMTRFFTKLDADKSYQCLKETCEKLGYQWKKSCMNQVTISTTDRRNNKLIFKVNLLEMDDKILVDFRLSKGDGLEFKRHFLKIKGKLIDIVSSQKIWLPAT

Compound | EC50 (NCI-H1299) [nM] | IC50 [1] [nM]
Cc1[nH]nc2c1c(=O)n(C[C@@H](F)CN)c1cc(C3CCCCC3)c(C3CCCCC3)cc21 | 83 | 3.2
CCn1c(=O)c2c(C)[nH]nc2c2cc3c(cc21)CN(C(=O)NCCN)CC3 | > 10000 | 12
Cc1[nH]nc2c1c(=O)n(CCCCN)c1ccc(Cl)cc21 | 1010 | 20
CCn1c(=O)c2c(C)[nH]nc2c2cc3c(cc21)CN(C(=O)CN)CC3 | > 10000 | 18
Cc1[nH]nc2c1c(=O)[nH]c1c(CCCN)c(C3CCCCC3)c(C3CCCCC3)cc12 | – | 290
Cc1[nH]nc2c1c(OCCCN)nc1ccc(Cl)cc12 | 10200 | 64
CC(=O)Nc1ccc2[nH]c(=O)c3c(C)[nH]nc3c2c1 | – | 7080
CCn1c(=O)c2c(C)[nH]nc2c2cc3c(cc21)CN(S(=O)(=O)CCN)CC3 | > 10000 | 10
Cc1cccc2c1[nH]c(=O)c1c(C)[nH]nc12 | – | 1490
Cc1[nH]nc2c1c(NCCN)nc1ccc(Cl)cc12 | – | 60
Cc1[nH]nc2c1c(=O)n(C[C@H](F)CN)c1cc(C3CCCCC3)c(C3CCCCC3)cc21 | 65 | 3.1
Cc1[nH]nc2c1c(=O)[nH]c1ccc(Cl)cc12 | 2980 | 40
Cc1[nH]nc2c1c(=O)n(CCCN)c1ccc(Cl)cc21 | 160 | 1.2
Cc1[nH]nc2c1c(=O)[nH]c1cccc(Cl)c12 | – | 28900
Cc1[nH]nc2c1c(NCCCN)nc1ccc(Cl)cc12 | – | 220
Cc1[nH]nc2c1c(=O)[nH]c1cc3ccccc3cc12 | 710 | 29
Cc1ccc2[nH]c(=O)c3c(C)[nH]nc3c2c1 | – | 230
Cc1[nH]nc2c1c(=O)[nH]c1cccc(C)c12 | – | > 100000
Cc1[nH]nc2c1c(=O)n(CCN)c1ccc(Cl)cc21 | 980 | 36
Cc1[nH]nc2c1c(OCCN)nc1ccc(Cl)cc12 | – | 850
Cc1[nH]nc2c1c(=O)[nH]c1cc(Cl)ccc12 | – | 1980
Cc1[nH]nc2c1c(=O)[nH]c1ccccc12 | – | 1370
Cc1[nH]nc2c1c(=O)[nH]c1cc3c(cc12)CCCC3 | 1210 | 130
Cc1[nH]nc2c1c(=O)[nH]c1c(/C=C/CN)c(C3CCCCC3)c(C3CCCCC3)cc12 | – | 58
